In ChEMBL document CHEMBL4428089 (Bioorg Med Chem, 2016):
Calls of active or inactive are those of the source. No cut-off for these calls is given here.

Legend:
Rattus norvegicus [1] = assay: Reversal of reserpine-induced hypolocomotion in Sprague-Dawley rat assessed as locomotor stimulation at 10 umol/kg, ip administered 18 hrs post reserpine challenge measured over 6 hrs; format: functional, organism-based
Procedure, shortened: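 Rats received reserpine 5 mg/kg s.c. The drug was given at 10 µmol/kg i.p. 18 h after reserpine. Horizontal activity (beam interruptions) was recorded in 30-min intervals and compared with reserpine-only controls. n=3 rats per value, mean ± SEM, one-way ANOVA.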

Rattus norvegicus [2] = organism: Rattus norvegicus; assay: Selectivity ratio of Ki for rat D2L dopamine receptor expressed in HEK293 cells to Ki for rat D3 dopamine receptor expressed in HEK293 cells; format: cell-based
D(3) dopamine receptor [3] = target: T1, D(3) dopamine receptor (Homo sapiens, UniProt P35462); assay: Agonist activity at human D3 dopamine receptor expressed in CHO cells by [35S]GTPgammaS binding assay relative to dopamine; format: functional, cell-based
T1 sequence (P35462 whole entry): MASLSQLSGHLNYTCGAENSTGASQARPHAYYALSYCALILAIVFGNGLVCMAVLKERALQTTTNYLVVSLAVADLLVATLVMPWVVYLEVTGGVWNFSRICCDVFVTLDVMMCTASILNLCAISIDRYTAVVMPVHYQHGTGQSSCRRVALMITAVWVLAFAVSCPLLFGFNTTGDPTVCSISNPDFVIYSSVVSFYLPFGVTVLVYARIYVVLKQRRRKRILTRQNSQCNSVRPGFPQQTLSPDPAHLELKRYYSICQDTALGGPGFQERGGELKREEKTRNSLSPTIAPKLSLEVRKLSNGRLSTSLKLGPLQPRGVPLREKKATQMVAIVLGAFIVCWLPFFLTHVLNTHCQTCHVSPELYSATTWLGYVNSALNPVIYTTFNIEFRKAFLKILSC
Procedure, shortened: (§1)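 [35S]GTPγS binding stimulated in CHO cells expressing human D2 or D3 receptors. […] The D2/D3 ratio is the ratio of the EC50 values. Values are means ± SEM of three to five experiments, each run in triplicate.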

PC-12 [4] = assay: Neuroprotective activity against 6-OHDA induce toxicity in rat PC12 cells assessed as cell viability at 30 uM preincubated for 24 hrs followed by 6-OHDA addition for 24 hrs by MTT assay; format: functional; settings: read-out: Activity
Procedure, shortened: (§2)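 PC12 cells were pretreated for 24 h across a concentration range (0.1-30 µM or 1-50 µM, depending on compound). A single dose of 75 µM 6-OHDA was then added for a further 24 h. Cell viability was measured by MTT assay.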

Homo sapiens = organism: Homo sapiens; assay: Selectivity ratio of EC50 for human D2 dopamine receptor expressed in CHO cells to EC50 for human D3 dopamine receptor expressed in CHO cells; format: cell-based; procedure, shortened: as §1
[5] = target: Alpha-synuclein (Homo sapiens) (UniProt P37840); assay: Inhibition of recombinant alphaSN (unknown origin) fibrillation at 120 uM after 6 days by ThT fluorescence assay
Procedure, shortened: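 α-Synuclein was shaken for 6 days with or without the drug. Fibrillization was read by ThT fluorescence, normalized to α-synuclein shaken alone at day 6. Drugs were also tested alone in the ThT read-out. Values are means ± SEM of three independent experiments, compared by one-way ANOVA with Tukey post hoc test.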

PC-12 [6] = assay: Neuroprotective activity against 6-OHDA induce toxicity in rat PC12 cells assessed as cell viability preincubated for 24 hrs followed by 6-OHDA addition for 24 hrs by MTT assay; format: functional, cell-based; procedure, shortened: as §2
D(2) dopamine receptor [7] = target: T2, D(2) dopamine receptor (Homo sapiens, UniProt P14416); assay: Agonist activity at human D2 dopamine receptor expressed in CHO cells by [35S]GTPgammaS binding assay relative to dopamine; format: functional, cell-based; procedure, shortened: as §1
T2 sequence (P14416 whole entry): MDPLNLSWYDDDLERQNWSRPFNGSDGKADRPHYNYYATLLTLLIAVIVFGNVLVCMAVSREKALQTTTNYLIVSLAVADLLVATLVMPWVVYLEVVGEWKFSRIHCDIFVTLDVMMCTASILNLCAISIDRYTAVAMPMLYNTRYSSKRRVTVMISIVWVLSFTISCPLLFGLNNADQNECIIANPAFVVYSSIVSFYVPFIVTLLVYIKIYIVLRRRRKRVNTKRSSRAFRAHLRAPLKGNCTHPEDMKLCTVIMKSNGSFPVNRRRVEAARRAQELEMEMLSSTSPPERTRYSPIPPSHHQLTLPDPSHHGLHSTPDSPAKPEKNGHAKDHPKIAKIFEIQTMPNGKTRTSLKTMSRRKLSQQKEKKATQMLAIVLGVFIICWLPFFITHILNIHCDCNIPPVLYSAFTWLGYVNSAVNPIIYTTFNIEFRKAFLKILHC

D(3) dopamine receptor [8] = target: T1, D(3) dopamine receptor; assay: Agonist activity at human D3 dopamine receptor expressed in CHO cells by [35S]GTPgammaS binding assay; format: functional, cell-based
D(2) dopamine receptor [9] = target: T2, D(2) dopamine receptor; assay: Agonist activity at human D2 dopamine receptor expressed in CHO cells by [35S]GTPgammaS binding assay; format: functional, cell-based
Procedure, shortened: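 [35S]GTPγS binding stimulated in CHO cells expressing human D2 or D3 receptors. The D2/D3 ratio is the ratio of the EC50 values. Values are means ± SEM of three to five experiments, each run in triplicate.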

D(3) dopamine receptor [10] = target: D(3) dopamine receptor (Rattus norvegicus, UniProt P19020); assay: Displacement of [3H]spiperone from rat D3 dopamine receptor expressed in HEK293 cell membranes after 1 hr
Chain of D(3) dopamine receptor (Rattus norvegicus, UniProt P19020) (P19020 whole entry): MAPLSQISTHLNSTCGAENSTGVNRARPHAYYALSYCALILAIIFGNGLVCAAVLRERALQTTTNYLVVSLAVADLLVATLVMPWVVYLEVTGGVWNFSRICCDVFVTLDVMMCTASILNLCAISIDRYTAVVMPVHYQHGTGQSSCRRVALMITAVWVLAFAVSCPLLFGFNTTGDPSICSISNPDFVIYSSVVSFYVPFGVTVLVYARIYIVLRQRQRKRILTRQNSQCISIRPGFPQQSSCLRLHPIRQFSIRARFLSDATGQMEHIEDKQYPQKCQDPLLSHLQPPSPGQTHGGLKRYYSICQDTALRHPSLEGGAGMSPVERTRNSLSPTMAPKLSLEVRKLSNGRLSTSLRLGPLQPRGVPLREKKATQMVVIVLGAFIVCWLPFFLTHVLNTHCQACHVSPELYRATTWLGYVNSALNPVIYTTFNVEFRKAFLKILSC

D(2) dopamine receptor [11] = target: D(2) dopamine receptor (Rattus norvegicus, UniProt P61169); assay: Displacement of [3H]spiperone from rat D2L dopamine receptor expressed in HEK293 cell membranes after 1 hr
Chain of D(2) dopamine receptor (Rattus norvegicus, UniProt P61169) (P61169 whole entry): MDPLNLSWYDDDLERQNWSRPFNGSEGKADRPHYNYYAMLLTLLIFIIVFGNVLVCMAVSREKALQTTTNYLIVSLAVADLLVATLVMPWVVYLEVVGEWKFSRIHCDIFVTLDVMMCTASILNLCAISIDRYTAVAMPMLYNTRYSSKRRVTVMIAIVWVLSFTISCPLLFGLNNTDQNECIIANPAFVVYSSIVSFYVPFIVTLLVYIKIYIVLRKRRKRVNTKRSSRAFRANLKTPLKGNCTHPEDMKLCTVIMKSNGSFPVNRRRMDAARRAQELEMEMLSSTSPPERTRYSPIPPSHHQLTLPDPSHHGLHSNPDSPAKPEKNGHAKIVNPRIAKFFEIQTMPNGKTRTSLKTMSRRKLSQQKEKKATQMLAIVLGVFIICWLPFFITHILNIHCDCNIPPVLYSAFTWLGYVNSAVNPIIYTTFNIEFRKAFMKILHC

[12] = target: Alpha-synuclein (Homo sapiens) (UniProt P37840); assay: Induction of recombinant alphaSN (unknown origin) fibrillation at 120 uM after 6 days by ThT fluorescence assay
Procedure, shortened: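 Cell-free alpha-synuclein aggregation: SN shaken alone or co-incubated with each drug for 6 days. Fibrillization read by thioflavin T fluorescence and normalized to SN shaken alone for six days. Drugs were also run without SN to check for ThT interference. Means ± SEM of three independent experiments; one-way ANOVA with Tukey's post hoc test.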

Emax (D(3) dopamine receptor [3]) [%] | Emax (D(2) dopamine receptor [7]) [%] | EC50 (D(3) dopamine receptor [8]) [nM] | EC50 (D(2) dopamine receptor [9]) [nM] | Ki (D(3) dopamine receptor [10]) [nM] | Structure (SMILES) | Ratio Ki (Rattus norvegicus [2]) | further results
– | – | – | – | – | CCCN(CCC)CCc1cccc2c1CC(=O)N2 | – | Activity (Rattus norvegicus [1]): Active
– | – | – | – | – | CCCN(CCCc1ccc(O)c(OC)c1)C1CCc2nc(N)sc2C1 (racemic) | 153 | –
83.4 | 97.4 | 2.62 | 22.9 | – | CCCN(CCCCCc1ccc(O)c(O)c1)[C@H]1CCc2nc(N)sc2C1 | 46 | viability at 30 µM (PC-12 [4]): 18 to 25%; Ratio EC50 (Homo sapiens): 8.74; inhibition [5]: Active; Activity (Rattus norvegicus [1]): Active; Activity (PC-12 [6]): Dose-dependent effect
94.4 | 96.2 | 0.78 | 2.09 | – | CCCN(CCCCCc1ccc(O)c(OC)c1)[C@H]1CCc2nc(N)sc2C1 | 43 | Ratio EC50 (Homo sapiens): 2.68
– | – | – | – | 4.24 | CCCN(CCC/C=C/c1ccc(O)c(OC)c1)C1CCc2nc(N)sc2C1 (racemic) | 35 | Ki (D(2) dopamine receptor [11]): 150 nM
90.9 | 88.8 | 0.33 | 0.27 | 0.493 | CCCN(CCCCCc1ccc(O)c(O)c1)[C@H]1CCc2c(O)cccc2C1 | 9 | viability at 30 µM (PC-12 [4]): 18 to 25%; Ratio EC50 (Homo sapiens): 0.82; inhibition [5]: Active; Activity (PC-12 [6]): Dose-dependent effect; Ki (D(2) dopamine receptor [11]): 4.67 nM
90.9 | 88 | 1.22 | 9.3 | 0.78 | CCCN(CCCCCc1cc(O)ccc1O)[C@H]1CCc2nc(N)sc2C1 | – | –
– | – | – | – | – | CCCN(CCCCCc1ccc(O)c(O)c1)C1CCc2nc(N)sc2C1 (racemic) | 45 | –
– | – | – | – | – | CCCN(C/C=C/c1ccc(O)c(OC)c1)C1CCc2nc(N)sc2C1 (configuration not stated) | 119 | –
– | – | – | – | – | CCCN[C@H]1CCc2nc(N)sc2C1 | – | Activity [12]: Active
87.5 | 84.3 | 20.4 | 37.7 | 22.3 | CCCN(CCC/C=C/c1ccc(O)c(OC)c1)[C@H]1CCc2nc(N)sc2C1 | 6 | viability at 30 µM (PC-12 [4]): 18 to 25%; Ratio EC50 (Homo sapiens): 1.85; Activity (PC-12 [6]): Dose-dependent effect; Ki (D(2) dopamine receptor [11]): 123 nM
– | – | – | – | 3.62 | CCCN(CCCCCc1ccc(O)c(OC)c1)C1CCc2nc(N)sc2C1 (racemic) | 48 | –
– | – | – | – | – | CCCN(CCC)C1CCc2c(O)cccc2C1 (configuration not stated) | – | Activity [12]: Active
– | – | – | – | – | CCCN(CCC/C=C\c1ccc(O)c(OC)c1)C1CCc2nc(N)sc2C1 (racemic) | 10 | –
– | – | – | – | 0.675 | CCCN(CCCCCCc1ccc(O)c(OC)c1)C1CCc2nc(N)sc2C1 (racemic) | 87 | Ki (D(2) dopamine receptor [11]): 58.5 nM
